The text below walks through data of ChEMBL document CHEMBL1127085, “Derivatives of 2-(dipropylamino)tetralin: effect of the C8-substituent on the interaction with 5-HT1A receptors” (J Med Chem, 1993).

Test [1] has as its system Rattus norvegicus. Kind of test: Effect of 5-HT accumulation in rat hippocampus at the dose of 0.32 umol/kg (p<0.01). It counts as functional. An outline of the steps:
(§1)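 Test compound given sc in 0.9% NaCl. NSD 1015 (287 µmol/kg sc) given 30 min later to inhibit aromatic L-amino acid decarboxylase; rats decapitated after a further 30 min. Hippocampus and striatum stored at -40 °C for up to 1 week. Perchloric acid homogenates with α-methyl-5-hydroxytryptophan internal standard; 5-HTP and DOPA measured by HPLC-EC. Percent of control, means ± SEM; ANOVA with Tukey test.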

The test system of test [2] is Rattus norvegicus. Put plainly: Effect of accumulation of DOPA in rat striatum at the dose of 0.32 umol/kg. It counts as functional. The method, boiled down: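 Compound given sc in saline, then NSD 1015 (287 µmol/kg sc) to block aromatic L-amino acid decarboxylase 30 min later. Rats decapitated after another 30 min. Striatum stored at -40 °C for up to 1 week. DOPA quantified by HPLC-EC with α-methyl-5-hydroxytryptophan as internal standard. Reported as percent of control, mean ± SEM (n = 5-6 treated, 15 control); ANOVA with Tukey test.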

Test [3] has as its target T1, Dopamine receptor (Rattus norvegicus) (UniProt P25115+P19020+P30729+P18901+P61169). Kind of test: Dopamine (DA) turnover in rat corpus striatum. It counts as functional, tissue-based. An outline of the steps:
(§2)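 Rats given compound sc in 0.9% NaCl (screening dose typically 32 µmol/kg); decapitated about 30 min after dosing. Hippocampus and corpus striatum dissected and frozen. Perchloric acid homogenates analysed by HPLC with electrochemical detection. Turnover taken as 5-HIAA/5-HT or DOPAC/DA, expressed as percent of saline control. Means ± SEM; n = 5-7 controls, 4-6 treated. ANOVA with Tukey test.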

Test [4] relates to Rattus norvegicus. Put plainly: Effect of 5-HT accumulation in rat hippocampus at the dose of 1.0 umol/kg (p<0.01). It counts as functional. The method, boiled down:
as §1

In test [5] the test system is Rattus norvegicus. Kind of test: Induction of clear-cut 5-HT motor syndrome in normal rats at the dose of 1.0 micro mol/kg.
Test [6] relates to Rattus norvegicus. Put plainly: Effect of DOPA accumulation in rat striatum at the dose of 1.0 umol/kg (p<0.01). It counts as functional. An outline of the steps:
as §1

Test [7] has as its target T2, 5-hydroxytryptamine receptor 1A (Rattus norvegicus) (UniProt P19327).
T2 sequence (whole entry): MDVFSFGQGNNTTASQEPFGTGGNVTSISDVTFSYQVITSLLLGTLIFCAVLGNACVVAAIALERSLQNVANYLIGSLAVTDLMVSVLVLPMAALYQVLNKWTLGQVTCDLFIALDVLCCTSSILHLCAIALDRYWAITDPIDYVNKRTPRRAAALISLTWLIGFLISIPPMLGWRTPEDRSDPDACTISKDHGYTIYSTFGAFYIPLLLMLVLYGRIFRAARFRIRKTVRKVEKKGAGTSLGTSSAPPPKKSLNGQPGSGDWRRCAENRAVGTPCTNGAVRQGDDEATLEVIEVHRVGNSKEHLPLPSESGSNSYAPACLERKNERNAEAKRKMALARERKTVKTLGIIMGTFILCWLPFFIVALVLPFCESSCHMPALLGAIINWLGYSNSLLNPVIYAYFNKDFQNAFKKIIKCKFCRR
Put plainly: Number of rats displaying the 5-HT syndrome or leaving the cage out of the number of rats tested. It counts as functional.

Test [8] relates to Rattus norvegicus. Kind of test: Induction of clear-cut 5-HT motor syndrome in reserpine (5 mg/kg, sc) pretreated rats at the dose of 1.0 micro mol/kg. It counts as functional.
For test [9], the system named is Rattus norvegicus. Put plainly: Change in body temperature of rats upon administration after 30 minutes (p<0.01). It counts as functional. An outline of the steps: (§3)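 Colonic temperature taken with an electrical thermometer probe 3.5 cm deep, before and 30 min after sc injection in saline. Change reported in °C as mean ± SEM; animal numbers as in the cage-leaving test. ANOVA with Tukey test.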

Test [10] relates to Rattus norvegicus. Put plainly: Effect of DOPA accumulation in rat striatum at the dose of 0.32 umol/kg (p<0.01). It counts as functional. The method, boiled down: as §1
The target of test [11] is T2, 5-hydroxytryptamine receptor 1A (Rattus norvegicus). Kind of test: 5-HT (serotonin) turnover in rat hippocampus (p<0.01). It counts as functional, tissue-based. The method, boiled down: (§4)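 Rats dosed sc (screening dose typically 32 µmol/kg, in 0.9% NaCl, 2 mL/kg); decapitated 5-10 min after the 30-min rating, […]. Hippocampus dissected and frozen. 5-HIAA/5-HT ratio measured by HPLC with electrochemical detection (+0.85 V) after perchloric acid homogenisation. Reported as percent of saline control, mean ± SEM, n = 4-6 per group; ANOVA with Tukey test.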

For test [12], the system named is Rattus norvegicus. Kind of test: Effect of accumulation of DOPA in rat striatum at the dose of 1.0 umol/kg. It counts as functional. An outline of the steps:
as §1

The subject of test [13] is Rattus norvegicus. Put plainly: Effect of accumulation of DOPA in rat striatum at the dose of 0.32 umol/kg (p<0.01). It counts as functional. The method, boiled down:
as §1

Test [14] has as its system Rattus norvegicus. Put plainly: Induction of clear-cut 5-HT motor syndrome in normal rats at the dose of 10 micro mol/kg. It counts as functional.
For test [15], the target named is T2, 5-hydroxytryptamine receptor 1A (Rattus norvegicus). Put plainly: 5-HT (serotonin) turnover in rat hippocampus (p<0.05). It counts as functional, tissue-based. An outline of the steps: as §4
In test [16] the test system is Rattus norvegicus. Put plainly: Induction of clear-cut 5-HT motor syndrome in reserpine (5 mg/kg, sc) pretreated rats at the dose of 10 micro mol/kg. It counts as functional.
The target in test [17] is T2, 5-hydroxytryptamine receptor 1A (Rattus norvegicus). Kind of test: Induction of clear-cut 5-HT motor syndrome in reserpine (5 mg/kg, sc) pretreated rats at the dose of 32 micro mol/kg. It counts as functional, organism-based.
Test [18] has the same target. Put plainly: Effect of 5-HT accumulation in rat hippocampus at the dose of 32 umol/kg (p<0.01). It counts as functional, tissue-based. An outline of the steps: as §1
For test [19], the target named is T1, Dopamine receptor (Rattus norvegicus). Kind of test: Effect of accumulation of DOPA in rat striatum at the dose of 32 umol/kg. It counts as functional, tissue-based. The method, boiled down: as §1
The species entered for test [20] is Rattus norvegicus. Kind of test: 5-HT (serotonin) turnover in rat hippocampus (p<.005). It counts as functional. The method, boiled down: as §2
Test [21] concerns the target T2, 5-hydroxytryptamine receptor 1A (Rattus norvegicus). Put plainly: Induction of clear-cut 5-HT motor syndrome in normal rats at the dose of 32 micro mol/kg. It counts as functional.
For test [22], the species on record is Rattus norvegicus. Kind of test: Dopamine (DA) turnover in rat corpus striatum (p<0.05). It counts as functional. The method, boiled down:
as §2

In test [23] the test system is Rattus norvegicus. Kind of test: Induction of clear-cut 5-HT motor syndrome in normal rats at the dose of 30 micro mol/kg. It counts as functional.
Test [24] deals with Rattus norvegicus. Put plainly: Ability to produce 5-HT motor syndrome in normal rats at the dose of 3.2 micro mol/kg. It counts as functional.
The species entered for test [25] is Rattus norvegicus. Kind of test: Ability to inhibit cage leaving response. It counts as functional. The method, boiled down:
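Normal rats given compound sc in saline, housed two per cage. Cage grid covers removed 12 min after injection; rats leaving the cage during the following 12 min were counted and reported as number leaving out of number tested.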

For test [26], the target named is T3, 5-hydroxytryptamine receptor 1A (Rattus norvegicus, UniProt P19327).
T3 sequence (P19327 whole entry): T2 sequence (whole entry)
Kind of test: Binding affinity of 5-hydroxytryptamine 1A receptor using [3H]-8-OH-DPAT as radioligand. The method, boiled down: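 Membranes from cortex and hippocampus of male Sprague-Dawley rats, pooled from at least six rats, preincubated with 10 µM pargyline. Assay used 2 nM [3H]-8-OH-DPAT, test compound at 1-300 nM and 5 mg/mL tissue in 50 mM Tris-HCl with 4.0 mM CaCl2 and 5.7 mM ascorbate, pH 7.5. Incubated 10 min at 37 °C, filtered on GF/B, scintillation counted.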

Test [27] relates to Rattus norvegicus. Kind of test: Antagonistic effect on body temperature of rat induced by (R)-1 at the dose of 32 and 1.0 umol/kg of compound (R)-1. It counts as functional. An outline of the steps:
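Compound (32 µmol/kg sc) or saline injected 10 min before (R)-8-OH-DPAT (1.0 µmol/kg sc). Colonic temperature taken before injection and 30 min later; result is the change from the preinjection value. One-way ANOVA with Tukey HSD test.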

Test [28] relates to Rattus norvegicus. Kind of test: Induction of clear-cut 5-HT motor syndrome in normal rats at the dose of 32 uM/Kg. It counts as functional.
Test [29] deals with T2, 5-hydroxytryptamine receptor 1A (Rattus norvegicus). Put plainly: Antagonistic effect on 5-HT syndrome or behavior of rat induced by (R)-1 at the dose of 32 and 1.0 umol/kg of compound (R)-1. It counts as functional. The method, boiled down:
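Compound (32 µmol/kg sc) or saline injected 10 min before (R)-8-OH-DPAT (1.0 µmol/kg sc). Flat body posture, forepaw treading and hindlimb abduction scored during 30 min of observation. Results as number of rats showing the behaviour out of number tested; Fisher's exact probability test.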

For test [30], the system named is Rattus norvegicus. Put plainly: Effect of 5-HT accumulation in rat hippocampus at the dose of 32 umol/kg. It counts as functional. An outline of the steps: as §1
Test [31] relates to Rattus norvegicus. Put plainly: Change in body temperature of rats upon administration after 30 minutes. It counts as functional. An outline of the steps: as §3
The target in test [32] is T2, 5-hydroxytryptamine receptor 1A (Rattus norvegicus). Kind of test: 5-HT (serotonin) turnover in rat hippocampus. It counts as functional, tissue-based. An outline of the steps: as §2

By Ki is commonly meant a dissociation constant, usually derived from enzyme kinetics or from competition with a known ligand. A high value points to weaker binding.

Structures are written as SMILES. Where “and” joins values, the source holds several entries; their conditions need not be identical. Equal entries are not always repeated.

As for `CCCN(CCC)[C@@H]1CCc2cccc(O)c2C1`, the Accumulation with Rattus norvegicus [1] is 44; in the test with Rattus norvegicus [2] it was 106; in the test on Rattus norvegicus [4], 45; with Rattus norvegicus [6], 98; in the test with Rattus norvegicus [10], 106; in the test on Rattus norvegicus [12], 98. For the same compound, the figures for the Turnover in test [3] and in [11] were 96 and 66, respectively. In addition, the Behavioral effect in the test with Rattus norvegicus [5] is listed as 42; in the test on Rattus norvegicus [8], 15. In test [7], this compound came in with a No. of rats of 42. This compound also gave a Temperature in the test on Rattus norvegicus [9] of -2.6.

In the case of `CCCN(CCC)[C@H]1CCc2cccc(O)c2C1`, the Accumulation in the test on Rattus norvegicus [13] and in the test on Rattus norvegicus [10] was 94 throughout. For the same compound, the values for the Turnover in test [3] and in test [15] were 106 and 72, respectively. In addition, the values for the Behavioral effect with Rattus norvegicus [14] and with Rattus norvegicus [16] were 4 and 5, respectively. This compound also gave a No. of rats in test [7] of 0. Besides, the Temperature in the test on Rattus norvegicus [9] is -2.

As to `CCCN(CCC)[C@@H]1CCc2cccc(C)c2C1`, the Turnover was found to be 88 in test [3] and 69 in the test listed under Rattus norvegicus [20]. The values for the Behavioral effect in [17] and in test [21] were 0 and 4, respectively. In [7], this compound gave a No. of rats of 0. Also, the figures for the Accumulation in test [18] and in test [19] were 54 and 86, respectively. For the same compound, the Temperature in the test with Rattus norvegicus [9] is listed as -2.1.

For the compound `CCCN(CCC)[C@@H]1CCc2cccc(OC)c2C1`, the Turnover in the test filed under Rattus norvegicus [22] was 70; in test [11], 66. The same compound displayed a Behavioral effect in the test with Rattus norvegicus [23] of 4. In addition, the No. of rats in test [7] worked out at 0. Besides, in the test with Rattus norvegicus [9], the Temperature is -1.5.

`CCCN(CCC)[C@@H]1CCc2cccc(CO)c2C1` displayed an Effect with Rattus norvegicus [24] of 4. Further, in the test listed under Rattus norvegicus [25], the Cage leaving came to 4. Further, the Turnover in test [3] was 93 and 88; in [15], 74 and 85. Moreover, the Behavioral effect in test [17] and in test [21] was 4 throughout. In test [7], this compound gave a No. of rats of 0. For the same compound, the Accumulation came to 47 in [18] and 125 in test [19]. The Ki in [26] came out at 0.023 µM.

Consider `CCCN(CCC)[C@H]1CCc2cccc(C(=O)c3ccccc3)c2C1`, for which the Temperature in the test on Rattus norvegicus [27] was -3.03; in the test with Rattus norvegicus [31] it was 0.13. For the same compound, the Turnover in test [3] worked out at 88; in test [32], 112. In the test on Rattus norvegicus [28], the Behavioral effect stood at 0. This compound registered an Effect in [29] of 4. For the same compound, the Accumulation with Rattus norvegicus [30] worked out at 95; in test [19], 83. Also, in test [7], the No. of rats was 2. In test [26], this compound displayed a Ki of 0.016 µM.
